Reference: ChEMBL document CHEMBL4411287, “Discovery and optimization of a series of 3-substituted indazole derivatives as multi-target kinase inhibitors for the treatment of lung squamous cell carcinoma” (Eur J Med Chem, 2019)
Active and inactive are the calls of the source. The calls are words filed in the database; no cut-off is given here.

What was measured:
[1] = target: Fibroblast growth factor receptor 2 (Homo sapiens) (UniProt P21802); experiment: Inhibition of FGFR2 phosphorylation in human SNU-16 cells after 2 hrs by Western blot analysis; assay type: cell-based
Outline: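 SNU-16 cells exposed to compound for 2 h at 37 °C, lysed in 1× SDS sample buffer, resolved by 10% SDS-PAGE and blotted to nitrocellulose; probed for phospho-FGFR, FGFR2, phospho-ERK, ERK and GAPDH, then HRP anti-rabbit or anti-mouse IgG; enhanced chemiluminescence detection.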

[2] = target: Platelet-derived growth factor receptor beta (Homo sapiens) (UniProt P09619); experiment: Inhibition of PDGFR-beta (unknown origin) at 100 nM relative to control
Sequence of Platelet-derived growth factor receptor beta (Homo sapiens) (P09619 whole entry, the tested form may be a part): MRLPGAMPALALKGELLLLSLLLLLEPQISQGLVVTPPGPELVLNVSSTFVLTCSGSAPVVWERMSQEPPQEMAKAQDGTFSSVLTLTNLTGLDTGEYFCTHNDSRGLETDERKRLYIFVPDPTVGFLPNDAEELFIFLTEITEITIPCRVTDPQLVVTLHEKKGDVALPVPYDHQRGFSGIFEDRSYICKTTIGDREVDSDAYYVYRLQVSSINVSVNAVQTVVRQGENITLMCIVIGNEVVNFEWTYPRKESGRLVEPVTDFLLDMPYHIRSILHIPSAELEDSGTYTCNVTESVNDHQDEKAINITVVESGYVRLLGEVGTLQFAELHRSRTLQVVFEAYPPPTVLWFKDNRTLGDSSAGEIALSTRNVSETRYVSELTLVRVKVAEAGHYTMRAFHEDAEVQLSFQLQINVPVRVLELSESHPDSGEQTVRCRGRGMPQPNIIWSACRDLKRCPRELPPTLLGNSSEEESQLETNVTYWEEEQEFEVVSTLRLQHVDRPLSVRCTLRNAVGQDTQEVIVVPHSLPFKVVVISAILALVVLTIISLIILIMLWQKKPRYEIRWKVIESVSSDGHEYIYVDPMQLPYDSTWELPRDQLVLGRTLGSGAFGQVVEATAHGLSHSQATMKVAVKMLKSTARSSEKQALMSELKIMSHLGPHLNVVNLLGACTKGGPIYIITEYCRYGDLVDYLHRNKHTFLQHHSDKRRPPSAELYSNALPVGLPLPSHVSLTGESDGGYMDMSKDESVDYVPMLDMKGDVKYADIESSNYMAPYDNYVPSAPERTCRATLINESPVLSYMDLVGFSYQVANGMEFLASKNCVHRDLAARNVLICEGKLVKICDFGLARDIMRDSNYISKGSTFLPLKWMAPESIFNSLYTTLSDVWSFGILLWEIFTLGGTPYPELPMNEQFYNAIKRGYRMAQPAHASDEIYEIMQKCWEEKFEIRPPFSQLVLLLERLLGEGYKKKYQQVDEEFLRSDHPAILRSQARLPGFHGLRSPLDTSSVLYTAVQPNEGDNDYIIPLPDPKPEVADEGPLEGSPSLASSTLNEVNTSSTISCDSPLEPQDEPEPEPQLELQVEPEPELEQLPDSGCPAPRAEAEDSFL
Outline: (§1)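 Purified recombinant kinase domains run in ELISA on precoated poly(Glu,Tyr) 4:1 (20 µg/mL) with 10 µM ATP in 50 mM HEPES pH 7.4, 50 mM MgCl2, 0.5 mM MnCl2, 0.2 mM Na3VO4, 1 mM DTT; 1% DMSO control; 60 min at 37 °C. Phosphotyrosine read by PY99 antibody, HRP anti-mouse IgG, OPD/H2O2 at 490 nm; inhibition = [1−A490/A490control]×100%; two separate experiments.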

[3] = target: Focal adhesion kinase 1 (Homo sapiens) (UniProt Q05397); experiment: Inhibition of FAK (unknown origin) at 1000 nM relative to control; outline: as §1
[4] = target: Tyrosine-protein kinase BTK (Homo sapiens) (UniProt Q06187); experiment: Inhibition of BTK (unknown origin) at 1000 nM relative to control
Sequence of Tyrosine-protein kinase BTK (Homo sapiens) (Q06187 whole entry): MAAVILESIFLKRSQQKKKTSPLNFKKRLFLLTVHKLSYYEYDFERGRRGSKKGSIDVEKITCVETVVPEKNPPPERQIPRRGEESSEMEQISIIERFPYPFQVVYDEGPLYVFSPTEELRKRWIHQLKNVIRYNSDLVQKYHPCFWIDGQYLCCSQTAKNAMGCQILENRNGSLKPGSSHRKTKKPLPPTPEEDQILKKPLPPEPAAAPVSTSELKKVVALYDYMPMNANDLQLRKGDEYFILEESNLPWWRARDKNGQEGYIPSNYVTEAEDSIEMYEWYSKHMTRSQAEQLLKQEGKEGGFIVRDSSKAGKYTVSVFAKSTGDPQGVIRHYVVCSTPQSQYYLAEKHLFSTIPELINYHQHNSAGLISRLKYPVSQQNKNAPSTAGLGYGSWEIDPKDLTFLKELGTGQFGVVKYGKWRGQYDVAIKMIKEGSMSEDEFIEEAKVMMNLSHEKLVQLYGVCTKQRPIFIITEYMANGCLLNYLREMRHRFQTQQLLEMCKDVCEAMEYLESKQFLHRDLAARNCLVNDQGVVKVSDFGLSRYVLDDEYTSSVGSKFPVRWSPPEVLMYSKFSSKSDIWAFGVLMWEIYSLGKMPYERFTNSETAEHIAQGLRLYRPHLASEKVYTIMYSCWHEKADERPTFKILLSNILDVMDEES

NCI-H1581 = experiment: Antitumor activity against human NCI-H1581 cells xenografted in po dosed nude mouse assessed as tumor growth inhibition administered as qd for 7 to 10 days; assay type: functional, organism-based
Outline: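 Female nude mice, 4-6 weeks old. NCI-H1581 cells (5×10^6 in 200 µL) injected s.c., grown to 700-800 mm³, then 1-mm³ fragments implanted s.c. by trocar. At 100-150 mm³ animals were randomized (vehicle n=12, treated n=6) and dosed orally once daily for 7 days. Tumours measured twice weekly, volume = length×width²/2. TGI calculated from change in tumour volume versus vehicle on the final day, with Student's t-test.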

[5] = target: Vascular endothelial growth factor receptor 2 (Homo sapiens) (UniProt P35968); experiment: Inhibition of VEGFR2 (unknown origin) at 100 nM relative to control
Outline: (§2)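 ELISA with purified recombinant kinase on plates precoated with poly(Glu,Tyr) 4:1 at 20 µg/mL. ATP 10 µM in HEPES pH 7.4 buffer with MgCl2, MnCl2, Na3VO4 and DTT. Run 60 min at 37 °C. Detected with anti-phosphotyrosine PY99, HRP secondary antibody and o-phenylenediamine, read at 490 nm. Inhibition % = [1 − A490/A490 control]×100. 1% DMSO as negative control.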

[6] = target: Ephrin type-A receptor 2 (Homo sapiens) (UniProt P29317); experiment: Inhibition of EPH-A2 (unknown origin) at 1000 nM relative to control; outline: as §1
Sequence of Ephrin type-A receptor 2 (Homo sapiens) (P29317 whole entry, the tested form may be a part): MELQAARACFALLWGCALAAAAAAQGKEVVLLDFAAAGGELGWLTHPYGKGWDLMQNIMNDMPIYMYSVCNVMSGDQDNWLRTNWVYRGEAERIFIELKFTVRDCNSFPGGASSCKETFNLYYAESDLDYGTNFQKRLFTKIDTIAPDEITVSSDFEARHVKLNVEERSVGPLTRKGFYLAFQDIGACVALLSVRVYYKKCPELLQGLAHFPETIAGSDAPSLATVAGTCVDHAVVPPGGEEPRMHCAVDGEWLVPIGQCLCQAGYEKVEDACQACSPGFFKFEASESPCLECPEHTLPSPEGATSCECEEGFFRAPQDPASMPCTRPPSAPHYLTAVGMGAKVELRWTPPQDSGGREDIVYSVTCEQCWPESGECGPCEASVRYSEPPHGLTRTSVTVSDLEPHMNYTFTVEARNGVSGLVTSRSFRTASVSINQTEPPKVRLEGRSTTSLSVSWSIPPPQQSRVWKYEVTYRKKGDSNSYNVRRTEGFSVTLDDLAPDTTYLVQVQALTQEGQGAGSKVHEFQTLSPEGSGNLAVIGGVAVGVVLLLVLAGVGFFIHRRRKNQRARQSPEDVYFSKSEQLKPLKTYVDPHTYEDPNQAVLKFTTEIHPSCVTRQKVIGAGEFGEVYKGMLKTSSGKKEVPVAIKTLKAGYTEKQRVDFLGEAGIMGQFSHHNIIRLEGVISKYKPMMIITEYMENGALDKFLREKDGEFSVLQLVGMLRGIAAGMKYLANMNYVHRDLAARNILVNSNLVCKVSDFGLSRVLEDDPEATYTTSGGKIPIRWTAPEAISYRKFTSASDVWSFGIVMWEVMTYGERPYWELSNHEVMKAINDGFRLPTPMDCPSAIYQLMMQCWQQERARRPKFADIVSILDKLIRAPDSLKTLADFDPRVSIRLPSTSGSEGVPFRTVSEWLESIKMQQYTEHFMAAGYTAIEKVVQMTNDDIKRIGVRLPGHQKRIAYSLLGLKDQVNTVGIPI

[7] = test system: T1, Discoidin domain-containing receptor 2 (Homo sapiens), Q16832 [I638F]; experiment: Inhibition of DDR2 I638F mutant in human NCI-H2286 cells assessed as decrease in AKT phosphorylation at […] after 2 hrs by Western blot analysis; assay type: cell-based
T1 sequence (whole entry): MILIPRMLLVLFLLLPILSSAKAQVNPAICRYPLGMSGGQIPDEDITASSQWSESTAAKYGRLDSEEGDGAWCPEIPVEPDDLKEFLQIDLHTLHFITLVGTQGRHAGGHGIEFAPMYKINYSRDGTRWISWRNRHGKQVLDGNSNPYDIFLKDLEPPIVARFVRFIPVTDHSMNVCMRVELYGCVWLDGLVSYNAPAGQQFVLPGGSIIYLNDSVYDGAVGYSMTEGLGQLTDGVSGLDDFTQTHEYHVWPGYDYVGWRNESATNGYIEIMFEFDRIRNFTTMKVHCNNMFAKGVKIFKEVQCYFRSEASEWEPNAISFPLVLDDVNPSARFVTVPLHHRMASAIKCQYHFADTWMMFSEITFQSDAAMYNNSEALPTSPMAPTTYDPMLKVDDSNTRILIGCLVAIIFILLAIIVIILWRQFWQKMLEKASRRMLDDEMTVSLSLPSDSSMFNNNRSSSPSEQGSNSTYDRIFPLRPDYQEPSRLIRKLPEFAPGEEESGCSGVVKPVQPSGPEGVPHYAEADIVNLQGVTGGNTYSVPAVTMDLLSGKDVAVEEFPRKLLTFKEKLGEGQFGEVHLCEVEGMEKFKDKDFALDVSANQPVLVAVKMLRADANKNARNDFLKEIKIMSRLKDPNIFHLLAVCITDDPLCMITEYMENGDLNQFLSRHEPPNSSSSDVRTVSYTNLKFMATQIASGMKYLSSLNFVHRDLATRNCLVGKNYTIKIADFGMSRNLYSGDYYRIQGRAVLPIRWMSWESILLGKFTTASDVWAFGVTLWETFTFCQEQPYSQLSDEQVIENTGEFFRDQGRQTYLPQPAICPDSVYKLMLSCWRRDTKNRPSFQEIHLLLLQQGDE
Outline: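 NCI-H2286 cells exposed to compound for 2 h at 37 °C and lysed in SDS sample buffer. Lysates run on 10% SDS-PAGE and blotted to nitrocellulose. Membranes probed for phospho- and total DDR2, ERK and Akt, with GAPDH as loading control, and detected by HRP secondary antibody and enhanced chemiluminescence.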

[8] = target: Tyrosine-protein kinase BTK (Homo sapiens) (UniProt Q06187); experiment: Inhibition of BTK (unknown origin) at 100 nM relative to control
[9] = target: Mitogen-activated protein kinase 1 (Homo sapiens) (UniProt P28482); experiment: Inhibition of ERK2 (unknown origin) at 100 nM relative to control
Sequence of Mitogen-activated protein kinase 1 (Homo sapiens) (P28482 whole entry): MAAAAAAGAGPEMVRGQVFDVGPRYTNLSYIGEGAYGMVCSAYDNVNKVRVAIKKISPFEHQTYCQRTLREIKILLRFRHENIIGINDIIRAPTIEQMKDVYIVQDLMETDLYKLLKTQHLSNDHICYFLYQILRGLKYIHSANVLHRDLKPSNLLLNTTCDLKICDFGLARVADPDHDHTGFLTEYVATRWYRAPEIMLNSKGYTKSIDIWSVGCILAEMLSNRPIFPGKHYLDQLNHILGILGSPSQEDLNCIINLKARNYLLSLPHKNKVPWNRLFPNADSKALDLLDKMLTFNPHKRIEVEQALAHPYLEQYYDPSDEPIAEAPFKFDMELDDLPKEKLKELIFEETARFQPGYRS

[10] = target: Fibroblast growth factor receptor 3 (Homo sapiens) (UniProt P22607); experiment: Inhibition of FGFR3 (unknown origin) at 100 nM relative to control; outline: as §1
Sequence of Fibroblast growth factor receptor 3 (Homo sapiens) (P22607 23-806 limits assumed): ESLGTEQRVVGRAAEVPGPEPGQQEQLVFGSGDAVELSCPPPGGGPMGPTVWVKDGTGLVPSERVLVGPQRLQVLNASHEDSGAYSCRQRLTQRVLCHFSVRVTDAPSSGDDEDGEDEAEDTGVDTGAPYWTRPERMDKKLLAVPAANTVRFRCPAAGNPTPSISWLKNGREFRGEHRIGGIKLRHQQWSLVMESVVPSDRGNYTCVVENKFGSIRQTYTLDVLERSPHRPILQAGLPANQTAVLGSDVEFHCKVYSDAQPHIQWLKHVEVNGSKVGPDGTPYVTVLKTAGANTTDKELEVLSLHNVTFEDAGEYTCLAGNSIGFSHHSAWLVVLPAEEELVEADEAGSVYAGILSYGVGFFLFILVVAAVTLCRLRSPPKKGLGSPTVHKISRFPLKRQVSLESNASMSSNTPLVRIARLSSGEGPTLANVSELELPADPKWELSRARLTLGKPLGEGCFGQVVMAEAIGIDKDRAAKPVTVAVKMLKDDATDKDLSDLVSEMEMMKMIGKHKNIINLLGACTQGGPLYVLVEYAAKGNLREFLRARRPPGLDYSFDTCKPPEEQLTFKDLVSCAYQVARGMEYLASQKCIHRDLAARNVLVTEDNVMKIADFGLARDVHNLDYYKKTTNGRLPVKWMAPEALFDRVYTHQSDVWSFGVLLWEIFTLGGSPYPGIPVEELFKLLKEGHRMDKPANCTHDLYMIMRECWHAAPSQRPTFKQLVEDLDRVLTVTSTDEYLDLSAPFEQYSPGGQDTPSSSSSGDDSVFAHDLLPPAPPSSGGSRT

[11] = target: Tyrosine-protein kinase ABL1 (Homo sapiens) (UniProt P00519); experiment: Inhibition of ABL (unknown origin) at 10 nM relative to control
Sequence of Tyrosine-protein kinase ABL1 (Homo sapiens) (P00519 whole entry): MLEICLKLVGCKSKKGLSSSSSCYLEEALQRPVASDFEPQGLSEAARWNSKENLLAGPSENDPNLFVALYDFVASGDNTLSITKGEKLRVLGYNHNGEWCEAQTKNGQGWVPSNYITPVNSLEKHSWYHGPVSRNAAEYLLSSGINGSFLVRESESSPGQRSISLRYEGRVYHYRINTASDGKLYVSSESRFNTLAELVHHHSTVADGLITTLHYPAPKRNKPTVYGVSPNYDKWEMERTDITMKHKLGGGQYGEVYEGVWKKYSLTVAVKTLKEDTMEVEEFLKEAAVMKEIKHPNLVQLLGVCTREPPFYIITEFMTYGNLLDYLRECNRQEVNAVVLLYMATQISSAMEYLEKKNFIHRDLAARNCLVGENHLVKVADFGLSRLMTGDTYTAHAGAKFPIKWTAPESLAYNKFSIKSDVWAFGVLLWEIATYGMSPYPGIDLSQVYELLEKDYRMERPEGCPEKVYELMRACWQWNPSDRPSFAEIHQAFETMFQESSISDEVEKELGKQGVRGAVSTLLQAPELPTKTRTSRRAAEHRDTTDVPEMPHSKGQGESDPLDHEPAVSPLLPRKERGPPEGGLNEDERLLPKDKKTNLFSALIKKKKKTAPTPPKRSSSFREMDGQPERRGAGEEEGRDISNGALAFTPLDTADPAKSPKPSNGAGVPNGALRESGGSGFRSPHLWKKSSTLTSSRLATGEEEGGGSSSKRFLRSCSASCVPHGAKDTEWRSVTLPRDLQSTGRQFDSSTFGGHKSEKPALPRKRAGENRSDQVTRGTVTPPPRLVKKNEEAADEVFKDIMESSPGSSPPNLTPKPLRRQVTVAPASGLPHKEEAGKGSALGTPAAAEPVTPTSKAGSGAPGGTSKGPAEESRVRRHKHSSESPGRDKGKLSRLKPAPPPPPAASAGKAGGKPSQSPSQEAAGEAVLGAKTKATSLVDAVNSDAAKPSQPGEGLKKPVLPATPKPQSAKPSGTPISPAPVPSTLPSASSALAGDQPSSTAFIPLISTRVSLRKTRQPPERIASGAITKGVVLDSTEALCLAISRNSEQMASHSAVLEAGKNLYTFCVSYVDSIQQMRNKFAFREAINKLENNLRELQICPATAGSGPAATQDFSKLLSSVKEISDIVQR

[12] = target: Mitogen-activated protein kinase 1 (Homo sapiens) (UniProt P28482); experiment: Inhibition of ERK2 (unknown origin) at 1000 nM relative to control
[13] = target: Cyclin-dependent kinase 6 (Homo sapiens) (UniProt Q00534); experiment: Inhibition of CDK6 (unknown origin) at 1000 nM relative to control
[14] = target: Platelet-derived growth factor receptor beta (Homo sapiens) (UniProt P09619); experiment: Inhibition of PDGFR-beta (unknown origin) at 1000 nM relative to control; outline: as §2
[15] = target: Angiopoietin-1 receptor (Homo sapiens) (UniProt Q02763); experiment: Inhibition of Tie-2 (unknown origin) at 100 nM relative to control; outline: as §2
[16] = target: Platelet-derived growth factor receptor alpha (Homo sapiens) (UniProt P16234); experiment: Inhibition of PDGFR-alpha (unknown origin) at 1000 nM relative to control; outline: as §1
[17] = target: Fibroblast growth factor receptor 3 (Homo sapiens) (UniProt P22607); experiment: Inhibition of FGFR3 (unknown origin) at 10 nM relative to control; outline: as §1
[18] = target: Tyrosine-protein kinase JAK1 (Homo sapiens) (UniProt P23458); experiment: Inhibition of JAK1 (unknown origin) at 10 nM relative to control; outline: as §1

Cc1ccc(C(=O)Nc2cccc(C(F)(F)F)c2)cc1-c1ccc2c(-c3cnn(C4CC4)c3)n[nH]c2c1
inhibition [1]: Dose-dependent effect | inhibition [2]: 99.1% | inhibition [3]: 81.7% | inhibition [4]: 80.9% | TGI (NCI-H1581): Dose-dependent effect | inhibition [5]: 99.2% | inhibition [6]: 100% | inhibition [7]: Active | inhibition [8]: 47.1% | inhibition [9]: 2.5% | inhibition [10]: 82% | inhibition [11]: 22% | inhibition [12]: 2.7% | inhibition [13]: 5.9% | inhibition [14]: 100% | inhibition [15]: 36.4% | inhibition [16]: 100% | inhibition [17]: 52.3% | inhibition [18]: 0.2%
